Activity calls are given as the source filed them. The calls are words filed in the database; no cut-off is given here.
What follows are compounds tested on Escherichia coli (assay: Induction of plasmid pBR322 DNA cleavage assessed as concentration required to cleave 50% of DNA after 24 hrs by gel electrophoresis).
In short: (§1)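 Supercoiled pBR322 (90% form I) diluted to 50 µg/mL (75 µM/bp) in pH 7.5 Tris 40 mM/EDTA 4 mM. Incubated 24 h at 37 °C, then run on agarose gel with ethidium bromide and viewed at 302 nm. Form I versus II+III quantified by densitometry after subtracting form II present in the control.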

In order of falling CS50:
1. CC(=O)O[C@@H]1C#C/C=C\C#CC[C@H]2C(=O)N(C(=O)Nc3ccc4ccccc4c3)[C@H]12  200 µM
2. CC(C)(C)OC(=O)N1C(=O)[C@@H]2CC#C/C=C\C#C[C@@H](OC(=O)CCc3ccc4ccccc4c3)[C@H]21  150 µM
3. CC(=O)O[C@@H]1C#C/C=C\C#CC[C@H]2C(=O)N(C(=O)NCCc3ccc4ccccc4c3)[C@H]12  150 µM
4. CC(C)(C)OC(=O)N1C(=O)[C@@H]2CC#C/C=C\C#C[C@@H](OC(=O)Cc3cccc4ccccc34)[C@H]21  80 µM
5. CC(C)(C)OC(=O)N1C(=O)[C@@H]2CC#C/C=C\C#C[C@@H](OC(=O)CCc3cccc4ccccc34)[C@H]21  80 µM
6. CC(=O)O[C@@H]1C#C/C=C\C#CC[C@H]2C(=O)N(C(=O)NCc3ccc4ccccc4c3)[C@H]12  70 µM
7. CC(=O)O[C@@H]1C#C/C=C\C#CC[C@H]2C(=O)N(C(=O)NCc3ccccc3)[C@H]12  70 µM
8. CC(=O)O[C@@H]1C#C/C=C\C#CC[C@H]2C(=O)N(C(=O)NCCc3cccc4ccccc34)[C@H]12  40 µM
9. CC(=O)Nc1cc(C(=O)Nc2cc(C(=O)N(C)CCCCCNC(=O)N3C(=O)[C@@H]4CC#C/C=C\C#C[C@@H](OC(C)=O)[C@H]43)n(C)c2)n(C)c1  35 µM
10. CC(=O)O[C@H]1C#C/C=C\C#CC[C@H]2C(=O)N(C(=O)OC(C)(C)C)[C@H]12  30 µM
11. CC(=O)O[C@H]1C#C/C=C\C#CC[C@H]2C(=O)N(C(=O)NCc3cccc4ccccc34)[C@H]12  25 µM
12. CC(=O)O[C@@H]1C#C/C=C\C#CC[C@H]2C(=O)N(C(=O)NCc3cccc4ccccc34)[C@H]12  25 µM
13. CC(=O)O[C@@H]1C#C/C=C\C#CC[C@H]2C(=O)N(C(=O)NCCCCCN(C)C(=O)Cc3cccc4ccccc34)[C@H]12  25 µM
14. CC(=O)O[C@@H]1C#C/C=C\C#CC[C@H]2C(=O)N(C(=O)NCCC(=O)NCc3ccccc3)[C@H]12  25 µM
15. CC(=O)O[C@@H]1C#C/C=C\C#CC[C@H]2C(=O)N(C(=O)Nc3cccc4ccccc34)[C@H]12  25 µM
16. CCCCNC(=O)c1cc(NC(=O)c2cc(NC(=O)CCNC(=O)N3C(=O)[C@@H]4CC#C/C=C\C#C[C@@H](OC(C)=O)[C@H]43)n(C)c2)n(C)c1  15 µM
17. CC[C@@]1(O)C(=O)OCc2c1cc1n(c2=O)Cc2c-1nc1ccccc1c2/C=N/OCCNC(=O)CCNC(=O)N1C(=O)[C@@H]2CC#C/C=C\C#C[C@@H](OC(C)=O)[C@H]21  10 µM

These compounds were tested on Escherichia coli (assay: Induction of plasmid pBR322 DNA cleavage at 1 mM after 24 hrs by gel electrophoresis).
In short: as §1

In the case of `CON1C(=O)[C@@H]2CC#C/C=C\C#CC(C)[C@H]21` (stereo partly drawn), the Activity is reported as “inactive”.

Reference: ChEMBL document CHEMBL1142420, “Synthesis and DNA-cleaving activity of lactenediynes conjugated with DNA-complexing moieties” (2008)
